One may read the inhibition as the drop in the measured response relative to a control, in per cent.

The target of the first experiment is T1, Adenosine receptor A1 (Rattus norvegicus) (UniProt P25099).
T1 sequence (whole entry): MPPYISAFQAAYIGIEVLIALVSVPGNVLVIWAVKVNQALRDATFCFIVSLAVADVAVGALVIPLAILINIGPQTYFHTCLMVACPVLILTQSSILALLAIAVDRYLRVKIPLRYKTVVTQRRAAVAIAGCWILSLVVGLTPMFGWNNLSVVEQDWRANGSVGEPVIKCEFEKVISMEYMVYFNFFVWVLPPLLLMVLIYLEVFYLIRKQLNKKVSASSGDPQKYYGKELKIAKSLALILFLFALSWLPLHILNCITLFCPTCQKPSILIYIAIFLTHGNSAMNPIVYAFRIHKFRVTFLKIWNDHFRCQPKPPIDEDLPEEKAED
The experiment can be described thus: Agonistic activity expressed as the amount of [35S]-GTP gamma-S bound at rat Adenosine A1 receptor. The class given is functional.
Details: not given
The gist of the method:
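[35S]GTPγS binding used 2 µg of rat cortex membrane protein with 10 µM GDP and 100 mM NaCl, incubated 90 min at 25 °C. Mean ±SEM, n=3.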
(In general: GTPγS resists hydrolysis and so accumulates on activated G proteins.)
The compound `OC[C@H]1O[C@@H](n2cnc3c(NC4CCCC4)ncnc32)[C@H](O)[C@@H]1O` gave an Activity of 100.

The target in the next experiment is T2, Adenosine receptor A3 (Homo sapiens) (UniProt P0DMS8).
T2 sequence (whole entry): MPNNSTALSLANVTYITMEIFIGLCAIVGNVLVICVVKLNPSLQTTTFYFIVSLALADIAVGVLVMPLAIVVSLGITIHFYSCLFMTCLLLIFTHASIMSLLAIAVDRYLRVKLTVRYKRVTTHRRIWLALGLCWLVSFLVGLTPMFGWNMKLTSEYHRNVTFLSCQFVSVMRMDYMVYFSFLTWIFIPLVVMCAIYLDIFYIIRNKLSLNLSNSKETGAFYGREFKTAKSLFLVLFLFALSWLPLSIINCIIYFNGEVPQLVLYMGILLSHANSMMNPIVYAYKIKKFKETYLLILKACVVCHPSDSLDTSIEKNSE
The experiment is described as follows: Agonistic activity expressed as the amount of [35S]GTP gamma-S bound at adenosine A3 receptor. The experiment is classed as functional.
Details: not given
The method, boiled down:
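Membranes from CHO cells expressing the human A3 receptor (1–1.5 µg protein) were incubated with 1 µM GDP and no NaCl for 90 min at 25 °C. Mean ±SEM, n=3.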
Compound `CCNC(=O)[C@H]1O[C@@H](n2cnc3c(N)ncnc32)[C@H](O)[C@@H]1O` displayed an Activity of 100.

For the next experiment, the target named is T3, Adenosine receptor A1 (Homo sapiens) (UniProt P30542).
T3 sequence (whole entry): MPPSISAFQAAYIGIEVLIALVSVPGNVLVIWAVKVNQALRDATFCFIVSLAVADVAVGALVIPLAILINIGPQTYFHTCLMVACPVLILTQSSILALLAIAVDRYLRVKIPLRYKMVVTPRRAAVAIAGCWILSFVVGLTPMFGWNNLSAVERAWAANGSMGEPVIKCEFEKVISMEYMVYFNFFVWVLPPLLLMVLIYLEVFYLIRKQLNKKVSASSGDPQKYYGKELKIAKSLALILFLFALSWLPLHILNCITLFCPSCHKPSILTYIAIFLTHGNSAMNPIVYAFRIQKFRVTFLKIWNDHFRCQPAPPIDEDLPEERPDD
The experiment is described as follows: Inhibition of Forskolin (10 nM) induced cAMP production at human Adenosine A1 receptor (compared to CPA in CHO cells). The class given is cell-based. Conditions: in the assay text read “10 µM” for “10 nM”. The method, boiled down:
(§1)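 Cells expressing the human receptor (A1 in CHO) were grown overnight as monolayers and kept in DMEM/HEPES at pH 7.4. […] Forskolin was added at 10 µM (final) for 15 min. cAMP was measured by binding-protein assay. […] Mean ±SEM, n=3.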
In general terms: Changes in cAMP serve as a functional read-out for many G protein-coupled receptors.
`COC[C@H]1O[C@@H](n2cnc3c(NCc4cccc(I)c4)ncnc32)[C@H](O)[C@@H]1O` gave an inhibition of 53%.
Turning to `O[C@@H]1[C@H](O)[C@@H](COC2CC2)O[C@H]1n1cnc2c(NC3CCCC3)nc(Cl)nc21`, the inhibition came to 43%.
Regarding `COC[C@H]1O[C@@H](n2cnc3c(NC4CCCC4)nc(Cl)nc32)[C@H](O)[C@@H]1O`, the inhibition is 73%.
On to `CCOC[C@H]1O[C@@H](n2cnc3c(N)ncnc32)[C@H](O)[C@@H]1O`, for which the inhibition is 57%.
The compound `Nc1nc(Cl)nc2c1ncn2[C@@H]1O[C@H](COC2CC2)[C@@H](O)[C@H]1O` returned an inhibition of 49%.
The compound `CCOC[C@H]1O[C@@H](n2cnc3c(NC4CCCC4)ncnc32)[C@H](O)[C@@H]1O` registered an inhibition of 69%.
`O[C@@H]1[C@H](O)[C@@H](COC2CC2)O[C@H]1n1cnc2c(NC3CCCC3)ncnc21`: the inhibition is 62%.
Compound `COC[C@H]1O[C@@H](n2cnc3c(N)nc(Cl)nc32)[C@H](O)[C@@H]1O` gave an inhibition of 78%.
The same measure, in the same setting: as for `COC[C@H]1O[C@@H](n2cnc3c(NCc4cccc(I)c4)nc(Cl)nc32)[C@H](O)[C@@H]1O`, the figure is 37%; as for `CCOC[C@H]1O[C@@H](n2cnc3c(NCc4cccc(I)c4)ncnc32)[C@H](O)[C@@H]1O`, 6%.
The same measure, in the same setting: then `CCOC[C@H]1O[C@@H](n2cnc3c(NC4CCCC4)nc(Cl)nc32)[C@H](O)[C@@H]1O`, with 62%; and `COC[C@H]1O[C@@H](n2cnc3c(NC4CCCC4)ncnc32)[C@H](O)[C@@H]1O`, with 74%; and `Nc1ncnc2c1ncn2[C@@H]1O[C@H](COC2CC2)[C@@H](O)[C@H]1O`, with 61%.
Compound `CCOC[C@H]1O[C@@H](n2cnc3c(N)nc(Cl)nc32)[C@H](O)[C@@H]1O` showed an inhibition of 67%.

In a further experiment the target is T1, Adenosine receptor A1 (Rattus norvegicus). The experiment is described as follows: Agonistic activity expressed as the amount of [35S]-GTP gamma-S bound +1 uM CPA at rat Adenosine A1 receptor. The class given is functional.
Details: not given
The gist of the method:
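Rat cortex membranes (2 µg protein) were incubated with 10 µM GDP and 100 mM NaCl for 90 min at 25 °C. Mean ±SEM, n=3.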
The compound `OC[C@H]1O[C@@H](n2cnc3c(NC4CCCC4)ncnc32)[C@H](O)[C@@H]1O` returned an Activity of 100.

Another experiment deals with T3, Adenosine receptor A1 (Homo sapiens). The experiment can be described thus: Inhibition of 10 nM Forskolin-induced cAMP production at human Adenosine A1 receptor compared to CPA in CHO cells. The class given is functional, cell-based. Conditions: in the assay text read “10 µM” for “10 nM”. The gist of the method: as §1
Consider `OC[C@H]1O[C@@H](n2cnc3c(NC4CCCC4)ncnc32)[C@H](O)[C@@H]1O`, for which the inhibition turned out to be 69%.
Compound `COC[C@H]1O[C@@H](n2cnc3c(N)ncnc32)[C@H](O)[C@@H]1O` registered an inhibition of 75%.

For another experiment, the target named is T2, Adenosine receptor A3 (Homo sapiens). The experiment is described as follows: Agonistic activity expressed as the amount of [35S]GTP gamma-S bound +1 uM NECA at adenosine A3 receptor. The class given is functional.
Details: not given
The method, boiled down:
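Human A3 receptor in CHO-cell membranes (1–1.5 µg) was incubated with 1 µM GDP and no NaCl for 90 min at 25 °C. Mean ±SEM, n=3.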
For `CCNC(=O)[C@H]1O[C@@H](n2cnc3c(N)ncnc32)[C@H](O)[C@@H]1O`, the Activity is 100.

The values above are taken from ChEMBL document CHEMBL1134582 (J Med Chem, 2001).
